Results from ChEMBL document CHEMBL1122858, “N-(1,3,4,6,7,12b-hexahydro-2H-benzo[b]furo[2,3-a]quinolizin -2-yl)-N- methyl-2-hydroxyethane-sulfonamide: a potent and selective alpha 2-adrenoceptor antagonist” (J Med Chem, 1985).

Assays:
[1] = molecular target: T1, Alpha-1A adrenergic receptor (Bos taurus, UniProt P18130); assay: Evaluated for its ability to displace [3H]prazosin from alpha-1-Adrenoceptor of calf cerebral cortex; type: tissue-based
T1 sequence (P18130 whole entry): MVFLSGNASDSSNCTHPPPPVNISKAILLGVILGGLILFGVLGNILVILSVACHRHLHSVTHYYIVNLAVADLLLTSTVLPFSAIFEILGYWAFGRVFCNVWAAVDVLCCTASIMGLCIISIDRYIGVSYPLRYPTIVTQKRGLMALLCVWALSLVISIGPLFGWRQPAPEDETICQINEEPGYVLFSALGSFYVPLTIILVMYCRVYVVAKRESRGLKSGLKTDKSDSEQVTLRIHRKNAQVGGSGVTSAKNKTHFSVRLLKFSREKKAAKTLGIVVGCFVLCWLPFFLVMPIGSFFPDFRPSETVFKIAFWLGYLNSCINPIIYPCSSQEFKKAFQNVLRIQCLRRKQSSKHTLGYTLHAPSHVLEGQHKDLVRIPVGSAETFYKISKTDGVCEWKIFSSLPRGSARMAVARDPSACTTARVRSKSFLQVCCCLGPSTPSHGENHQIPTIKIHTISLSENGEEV

[2] = molecular target: T2, Alpha-2A adrenergic receptor (Bos taurus, UniProt Q28838); assay: Evaluated for its ability to displace [3H]clonidine from alpha-2 adrenergic receptor of calf cerebral cortex; type: tissue-based
T2 sequence (Q28838 whole entry): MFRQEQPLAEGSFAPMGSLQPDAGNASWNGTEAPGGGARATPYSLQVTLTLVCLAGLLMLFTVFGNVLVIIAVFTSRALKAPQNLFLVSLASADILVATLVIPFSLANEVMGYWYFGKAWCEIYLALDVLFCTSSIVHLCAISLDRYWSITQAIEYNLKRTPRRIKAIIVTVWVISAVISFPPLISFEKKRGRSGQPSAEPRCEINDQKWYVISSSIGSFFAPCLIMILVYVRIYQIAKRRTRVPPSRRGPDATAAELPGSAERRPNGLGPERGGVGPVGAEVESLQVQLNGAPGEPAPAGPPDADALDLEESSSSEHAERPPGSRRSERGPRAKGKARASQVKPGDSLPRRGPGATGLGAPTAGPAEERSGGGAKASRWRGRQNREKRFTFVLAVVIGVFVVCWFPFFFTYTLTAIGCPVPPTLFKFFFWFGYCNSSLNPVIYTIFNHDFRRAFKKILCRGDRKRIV

Rattus norvegicus [3] = species on record: Rattus norvegicus; assay: Tested for antagonism of clonidine in the field-stimulated rat vas deferens.; type: functional; details: read-out: pA2 (converted)
How it was run: (§1)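 Isolated, field-stimulated rat vas deferens. Clonidine probes presynaptic α2-adrenoceptors and methoxamine probes postsynaptic α1-adrenoceptors. pA2 and slope come from Schild plots using at least three antagonist concentrations and four tissues per concentration. Values are means ± SD.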

[4] = molecular target: T3, Adrenergic receptor alpha-2 (Rattus norvegicus, UniProt P22086+P19328+P22909); assay: Evaluated for its ability to displace [3H]rauwolscine from alpha-2 adrenergic receptor of rat cerebral cortex; type: tissue-based
T3 sequence (P22086 whole entry): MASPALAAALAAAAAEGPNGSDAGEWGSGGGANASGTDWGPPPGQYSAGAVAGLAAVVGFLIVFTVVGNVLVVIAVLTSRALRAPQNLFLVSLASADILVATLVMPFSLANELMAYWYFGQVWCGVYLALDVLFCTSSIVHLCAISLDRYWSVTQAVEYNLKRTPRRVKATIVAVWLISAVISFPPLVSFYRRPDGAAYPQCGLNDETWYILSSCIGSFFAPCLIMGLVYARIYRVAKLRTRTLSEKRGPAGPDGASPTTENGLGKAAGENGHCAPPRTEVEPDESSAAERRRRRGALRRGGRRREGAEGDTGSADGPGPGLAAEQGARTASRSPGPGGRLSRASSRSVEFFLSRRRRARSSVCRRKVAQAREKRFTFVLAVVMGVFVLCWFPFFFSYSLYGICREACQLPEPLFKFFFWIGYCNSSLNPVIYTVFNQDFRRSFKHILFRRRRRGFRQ
T3 sequence (P19328 whole entry): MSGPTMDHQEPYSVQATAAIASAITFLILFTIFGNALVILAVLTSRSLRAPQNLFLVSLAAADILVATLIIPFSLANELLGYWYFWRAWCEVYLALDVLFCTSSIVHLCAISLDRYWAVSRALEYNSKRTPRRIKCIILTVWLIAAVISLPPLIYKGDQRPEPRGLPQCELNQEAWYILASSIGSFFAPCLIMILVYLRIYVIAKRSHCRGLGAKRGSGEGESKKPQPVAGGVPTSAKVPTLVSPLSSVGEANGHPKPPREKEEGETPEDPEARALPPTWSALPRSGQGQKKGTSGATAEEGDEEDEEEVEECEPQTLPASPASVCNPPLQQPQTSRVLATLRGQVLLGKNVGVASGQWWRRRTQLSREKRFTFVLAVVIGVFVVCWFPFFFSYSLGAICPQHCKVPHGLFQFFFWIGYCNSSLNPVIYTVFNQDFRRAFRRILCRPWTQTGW
T3 sequence (P22909 whole entry): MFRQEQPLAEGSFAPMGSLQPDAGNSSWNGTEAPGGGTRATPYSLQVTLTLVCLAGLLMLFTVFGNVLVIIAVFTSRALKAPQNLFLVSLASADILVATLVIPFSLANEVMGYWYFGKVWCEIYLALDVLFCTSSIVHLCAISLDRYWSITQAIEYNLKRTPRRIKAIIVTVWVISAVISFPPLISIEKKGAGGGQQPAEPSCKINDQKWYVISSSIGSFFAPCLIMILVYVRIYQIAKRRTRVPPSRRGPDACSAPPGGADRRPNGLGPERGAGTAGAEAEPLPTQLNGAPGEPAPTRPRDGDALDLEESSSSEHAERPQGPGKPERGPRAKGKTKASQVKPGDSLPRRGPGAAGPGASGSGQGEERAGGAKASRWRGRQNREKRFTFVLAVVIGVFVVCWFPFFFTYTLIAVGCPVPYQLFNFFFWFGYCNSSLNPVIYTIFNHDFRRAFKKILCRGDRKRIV

Rattus norvegicus [5] = assay: Tested for reversal of clonidine-induced mydriasis in the rat administered intravenously; type: functional; details: iv
How it was run: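 In rats, clonidine-induced mydriasis from activation of central postsynaptic α2-adrenoceptors is established first. Test agents are then scored for reversing it, as a read-out of blood-brain barrier penetration and central α2 antagonism.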

Rattus norvegicus [6] = species on record: Rattus norvegicus; assay: Tested for antagonism of methoxamine in the field-stimulated rat vas deferens.; type: functional; details: read-out: pA2 (converted); how it was run: as §1

| Ki [1] [nM] | Ki [2] [nM] | Ki [4] [nM] | Structure (SMILES) | Kb (Rattus norvegicus [3]) [nM] | ED50 (Rattus norvegicus [5]) [mg/kg] | Kb (Rattus norvegicus [6]) [nM] |
| --- | --- | --- | --- | --- | --- | --- |
| 8000 | 100 | 190 | CN([C@H]1CCN2CCc3c(oc4ccccc34)[C@H]2C1)S(=O)(=O)CCO | 39.8 | 5.41 | 2510 |
| 210 | 1.36 | 1.6 | CN(C1CCN2CCc3c(oc4ccccc34)C2C1)S(=O)(=O)CCO (stereo unspecified) | 1.7 | 0.0435 | 102 |
| 110 | 0.77 | 1.1 | CN([C@@H]1CCN2CCc3c(oc4ccccc34)[C@@H]2C1)S(=O)(=O)CCO | 0.794 | 0.0346 | 34.7 |
|  |  |  | COC(=O)[C@@H]1[C@H]2C[C@H]3c4[nH]c5ccccc5c4CCN3C[C@@H]2CC[C@@H]1O [YOHIMBINE] | 22.4 | 1.04 | 302 |
